Laboratory results: PMC7655718 (The Journal of antibiotics, 2020)
Values after ≈ are worked out from the molar mass of the structure shown. Read-outs that look alike come from different tables or passages of the source.

What was measured:
[1] = test system: S. aureus ATCC 25923 biofilm formation; experiment: Biofilm inhibition assay; assay type: cell-based, Staphylococcus aureus
Outline: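 Blood-agar culture was suspended in PBS (0.5 McFarland), then diluted 1:100 in yeast extract casamino acid broth (about 1x10^6 cfu/mL). Compound at 2xMIC, MIC and 0.5xMIC was added before biofilm formation, in triplicate, with broth-only and bacteria+DMSO controls. Incubation was 35 °C for 24 h. Wells were PBS-washed, dried, stained with 0.1% crystal violet, solubilised in 33% acetic acid and read at 620 nm. % inhibition = [1−(ODcompound−ODbroth)/(ODdmso−ODbroth)]×100, from mean and SD.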

[2] = test system: S. aureus ATCC 700699 (Sa99); experiment: MIC, microdilution with resazurin; assay type: cell-based; settings: Staphylococcus aureus, ATCC700699, read-out: MIC Sa99
Outline: (§1)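 Compounds dissolved in DMSO at 2 mg/mL. Overnight blood-agar colonies were suspended in PBS to 0.5 McFarland, then diluted in Mueller Hinton broth to about 1x10^6 cfu/mL with resazurin (1:1000 of 0.1% w/v stock). Twofold DMSO dilutions were added 1:40, giving 50 to 0.4 μg/mL at 2.5% DMSO. Incubation was 35 °C for 16-20 h. Blue/non-turbid wells counted as inhibited, pink/turbid as grown.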

[3] = test system: A. baumannii ATCC 19606 (type strain, Ab06); experiment: MIC and MBC; assay type: cell-based, Acinetobacter baumannii; settings: Acinetobacter baumannii
Outline: as §1

[4] = test system: S. aureus ATCC 33599 (MRSA); experiment: Time kill assay; assay type: cell-based, Staphylococcus aureus; settings: 4xMIC
Outline: (§2)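 Growth curves by optical density set the log phase. Log-phase bacteria (about 2 h shaking in Mueller Hinton broth II) were diluted in warm broth to about 3x10^6 cfu/mL. They were exposed to compound at 4xMIC (other multiples where indicated), in triplicate, at 35 °C. Colistin (A. baumannii) or vancomycin (S. aureus) and DMSO were included. Samples at 0, 2, 4, 6, 8, 10, 12 and 24 h were counted by drop plate on blood agar (18-24 h, 35 °C). Log cfu/mL was plotted against time.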

[5] = test system: S. epidermidis 700296 (Se); experiment: MIC, microdilution with resazurin; assay type: cell-based; settings: Staphylococcus epidermidis, read-out: MIC Se
Outline: as §1

[6] = test system: A. baumannii ATCC 747 (Ab47); experiment: MIC, microdilution with resazurin; assay type: cell-based, Acinetobacter baumannii; settings: Acinetobacter baumannii, ATCC747, read-out: MIC Ab47
Outline: as §1

[7] = test system: S. aureus ATCC 33591 (Sa91); experiment: MIC, microdilution with resazurin; assay type: cell-based; settings: Staphylococcus aureus, ATCC33591, read-out: MIC Sa91
Outline: as §1

[8] = test system: S. aureus ATCC 25923 preformed biofilm; experiment: Biofilm destruction assay; assay type: cell-based, Staphylococcus aureus; settings: 2xMIC, MIC and 0.5xMIC tested, 24 hours
Outline: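 Biofilm was first grown in 96-well plates for 24 h at 35 °C and washed with PBS to remove unadhered cells. Fresh yeast extract casamino acid broth was added with compound at 2xMIC, MIC or 0.5xMIC, or DMSO, in triplicate, plus broth-only wells. Incubation was 35 °C for 24 h. Crystal violet was stained, solubilised and read at 620 nm. % destruction = [1−(ODcompound−ODbroth)/(ODdmso−ODbroth)]×100, from triplicate means.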

[9] = test system: S. aureus ATCC 33592 (Sa92); experiment: MIC, microdilution with resazurin; assay type: cell-based; settings: Staphylococcus aureus, ATCC33592, read-out: MIC Sa92
Outline: as §1

[10] = test system: B. subtilis ATCC 6623 (Bs); experiment: MIC, microdilution with resazurin; assay type: cell-based, Bacillus subtilis; settings: for MIC: Bacillus subtilis, ATCC6623, read-out: MIC Bs
[11] = test system: S. aureus BAA-2312 (Sa12); experiment: MIC, microdilution with resazurin; assay type: cell-based; settings: Staphylococcus aureus, BAA2312, read-out: MIC Sa12
Outline: as §1

[12] = test system: S. aureus ATCC 25923 (Sa23); experiment: MIC, microdilution with resazurin; assay type: cell-based; settings: Staphylococcus aureus, ATCC25923, read-out: MIC Sa23
Outline: as §1

[13] = test system: S. aureus ATCC 33599 (MRSA); experiment: MIC and MBC; assay type: cell-based, Staphylococcus aureus; settings: Staphylococcus aureus, ATCC33599|MRSA
Outline: as §1

[14] = test system: tested Gram-positive bacterial strains; experiment: MIC, text summary over tested Gram-positive strains; assay type: cell-based; settings: read-out: MIC value as low as
[15] = test system: A. baumannii ATCC 19606; experiment: Time kill assay; assay type: cell-based, Acinetobacter baumannii; settings: 4xMIC
Outline: as §2

[16] = test system: human embryonic kidney cell line (HEK293); experiment: Toxicity against HEK293 cell line; assay type: cell-based
[17] = test system: tested A. baumannii strains; experiment: MIC, text summary over A. baumannii strains; assay type: cell-based, Acinetobacter baumannii; settings: Acinetobacter baumannii, read-out: MIC value as low as
Outline: as §1

[18] = 2xMIC, MIC and 0.5xMIC concentrations, 24 hours

Row | SMILES | MIC [2] | MIC ([3]; ATCC19606, read-out: MIC Ab06) | MIC [5] | MIC [6] | MIC [7] | destruction of preformed biofilm [8] | MIC [9] | MIC [10] | MIC [11] | MIC [12] | MBC [13] | MIC [13] | MIC [14] | toxicity for HEK293 [16] | further results
1 | CN[C@H](CC(C)C)C(=O)N[C@H]1C(=O)N[C@@H](CC(N)=O)C(=O)N[C@H]2C(=O)N[C@H]3C(=O)N[C@H](C(=O)N[C@H](C(=O)O)c4cc(O)cc(O)c4-c4cc3ccc4O)[C@H](O)c3ccc(c(Cl)c3)Oc3cc2cc(c3O[C@@H]2O[C@H](CO)[C@@H](O)[C@H](O)[C@H]2O[C@H]2C[C@](C)(N)[C@H](O)[C@H](C)O2)Oc2ccc(cc2Cl)[C@H]1O [VC, vancomycin, reference compound] | 3.12 µg/mL (≈ 2.16 µM) | > 50 µg/mL | 3.12 µg/mL (≈ 2.16 µM) | > 50 µg/mL | 3.12 µg/mL (≈ 2.16 µM) | almost failed to show any activity | 0.39 µg/mL (≈ 0.269 µM) | 0.195 µg/mL (≈ 0.135 µM) | 0.78 µg/mL (≈ 0.538 µM) | 1.56 µg/mL (≈ 1.08 µM) | 6.25 µg/mL (≈ 4.31 µM) | 3.12 µg/mL (≈ 2.16 µM) | – | – | inhibition of biofilm formation ([1]; 0.5xMIC): weak inhibition; inhibition of biofilm formation ([1]; 2xMIC and MIC concentration): potent inhibition; time until bacteria were eliminated [4]: ≤ 8 h; time kill effect ([4]; 24 hours at 35 °C): mildly bactericidal
2 | O=C(O)c1ccc(-n2cc(/C=N/N(c3ccccc3)c3ccccc3)c(-c3ccc4ccccc4c3)n2)cc1 [Compound 8] | 1.56 µg/mL (≈ 3.07 µM) | > 50 µg/mL | 1.56 µg/mL (≈ 3.07 µM) | > 50 µg/mL | 3.12 µg/mL (≈ 6.14 µM) | – | 1.56 µg/mL (≈ 3.07 µM) | 12.5 µg/mL (≈ 24.6 µM) | 3.12 µg/mL (≈ 6.14 µM) | 1.56 µg/mL (≈ 3.07 µM) | – | – | ≥ 1.56 µg/mL | – | inhibition of biofilm formation [1, 18]: very effective
3 | O=C(O)c1ccc(-n2cc(/C=N/Nc3ccc(Cl)cc3)c(-c3ccc4ccccc4c3)n2)cc1 [Compound 16] | 1.56 µg/mL (≈ 3.34 µM) | 3.12 µg/mL (≈ 6.69 µM) | 6.25 µg/mL (≈ 13.4 µM) | 6.25 µg/mL (≈ 13.4 µM) | 12.5 µg/mL (≈ 26.8 µM) | – | 3.12 µg/mL (≈ 6.69 µM) | 12.5 µg/mL (≈ 26.8 µM) | 6.25 µg/mL (≈ 13.4 µM) | 6.25 µg/mL (≈ 13.4 µM) | – | – | – | – | MBC ([3]; ATCC19606): 50 µg/mL (≈ 107 µM); MIC ([3]; ATCC19606): 3.12 µg/mL (≈ 6.69 µM); time kill effect ([15]; 24 hours at 35 °C): bacteriostatic effect; increase in log10 cfu/mL of the bacterial population ([15]; through 24 hours): ≤ 2 fold
4 | O=C(O)c1ccc(-n2cc(/C=N/Nc3c(F)c(F)cc(F)c3F)c(-c3ccc4ccccc4c3)n2)cc1 [Compound 23] | 1.56 µg/mL (≈ 3.09 µM) | > 50 µg/mL | > 50 µg/mL | > 50 µg/mL | > 50 µg/mL | – | 1.56 µg/mL (≈ 3.09 µM) | 3.12 µg/mL (≈ 6.19 µM) | > 50 µg/mL | 3.12 µg/mL (≈ 6.19 µM) | 12.5 µg/mL (≈ 24.8 µM) | 1.56 µg/mL (≈ 3.09 µM) | ≥ 0.78 µg/mL | selective toxicity for bacterial cells | –
5 | O=C(O)c1ccc(-n2cc(/C=N/Nc3ccc(C(F)(F)F)cc3)c(-c3ccc4ccccc4c3)n2)cc1 [Compound 25] | 0.78 µg/mL (≈ 1.56 µM) | > 50 µg/mL | 25 µg/mL (≈ 50 µM) | > 50 µg/mL | 25 µg/mL (≈ 50 µM) | excellent ability to eliminate the preformed biofilms | 0.78 µg/mL (≈ 1.56 µM) | 1.56 µg/mL (≈ 3.12 µM) | 12.5 µg/mL (≈ 25 µM) | 0.78 µg/mL (≈ 1.56 µM) | 25 µg/mL (≈ 50 µM) | 0.78 µg/mL (≈ 1.56 µM) | ≥ 0.78 µg/mL | – | inhibition of biofilm formation ([1]; 2xMIC): potent biofilm inhibition activity
6 | O=C(O)c1ccc(-n2cc(/C=N/Nc3cccc(F)c3)c(-c3ccc4ccccc4c3)n2)cc1 [Compound 15] | 1.56 µg/mL (≈ 3.46 µM) | 6.25 µg/mL (≈ 13.9 µM) | 6.25 µg/mL (≈ 13.9 µM) | 12.5 µg/mL (≈ 27.7 µM) | 12.5 µg/mL (≈ 27.7 µM) | – | 3.12 µg/mL (≈ 6.94 µM) | 12.5 µg/mL (≈ 27.7 µM) | 12.5 µg/mL (≈ 27.7 µM) | 6.25 µg/mL (≈ 13.9 µM) | – | – | ≥ 1.56 µg/mL | – | MBC ([3]; ATCC19606): 12.5 µg/mL (≈ 27.7 µM); MIC ([3]; ATCC19606): 6.25 µg/mL (≈ 13.9 µM); MIC [17]: ≥ 6.25 µg/mL
7 | O=C(O)c1ccc(-n2cc(/C=N/Nc3ccccc3F)c(-c3ccc4ccccc4c3)n2)cc1 [Compound 14] | 3.12 µg/mL (≈ 6.94 µM) | 25 µg/mL (≈ 55.5 µM) | 12.5 µg/mL (≈ 27.7 µM) | 25 µg/mL (≈ 55.5 µM) | 12.5 µg/mL (≈ 27.7 µM) | – | 1.56 µg/mL (≈ 3.46 µM) | 6.25 µg/mL (≈ 13.9 µM) | 12.5 µg/mL (≈ 27.7 µM) | 12.5 µg/mL (≈ 27.7 µM) | – | – | ≥ 1.56 µg/mL | – | MIC [17]: ≥ 6.25 µg/mL
8 | O=C(O)c1ccc(-n2cc(/C=N/Nc3c(F)c(F)c(F)c(F)c3F)c(-c3ccc4ccccc4c3)n2)cc1 [Compound 24] | 0.78 µg/mL (≈ 1.49 µM) | > 50 µg/mL | > 50 µg/mL | > 50 µg/mL | > 50 µg/mL | – | 0.78 µg/mL (≈ 1.49 µM) | 1.56 µg/mL (≈ 2.99 µM) | > 50 µg/mL | 3.12 µg/mL (≈ 5.98 µM) | – | – | ≥ 0.78 µg/mL | selective toxicity for bacterial cells | –
9 | O=C(O)c1ccc(-n2cc(/C=N/N(Cc3ccccc3)Cc3ccccc3)c(-c3ccc4ccccc4c3)n2)cc1 [Compound 10] | 1.56 µg/mL (≈ 2.91 µM) | > 50 µg/mL | 3.12 µg/mL (≈ 5.82 µM) | > 50 µg/mL | 1.56 µg/mL (≈ 2.91 µM) | excellent ability to eliminate the preformed biofilms | 1.56 µg/mL (≈ 2.91 µM) | > 50 µg/mL | 3.12 µg/mL (≈ 5.82 µM) | 3.12 µg/mL (≈ 5.82 µM) | – | – | ≥ 1.56 µg/mL | did not show any significant toxicity | inhibition of biofilm formation [1, 18]: very effective; MIC Bs ([10]; B. subtilis ATCC 6623): no activity; IC50 ([16]; Homo sapiens, HEK293, read-out: IC50 for HEK293 cell line): ~50 µg/mL (≈ 93.2 µM)
